One assay has as its target Mu-type opioid receptor (Cavia porcellus, UniProt P97266). The assay can be described thus: Agonist activity at mu opioid receptor by guinea pig ileum assay. It is filed as functional, tissue-based. The method in brief:
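Myenteric plexus–longitudinal muscle from male guinea pig ileum was field-stimulated with supramaximal bipolar rectangular pulses. Agonism was read as inhibition of the electrically evoked twitch, referenced to dermorphin. IC50 came from dose-response curves over at least six experiments on fresh tissue.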

Assay [1] has as its target Delta-type opioid receptor (Mus musculus) (UniProt P32300). Put plainly: (§1) Agonist activity at delta opioid receptor by mouse vas deferens assay. It is filed as functional, tissue-based. The essentials: (§2)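 Isolated mouse vas deferens was field-stimulated with supramaximal bipolar rectangular pulses. Agonism was read as inhibition of the electrically evoked twitch, referenced to deltorphin C. IC50 came from dose-response curves over at least six experiments on fresh tissue.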

The target of assay [2] is Delta-type opioid receptor (Mus musculus, UniProt P32300). The description is as §1. It counts as functional, tissue-based. The essentials: as §2
Delta-type opioid receptor, sequence (P32300 whole entry): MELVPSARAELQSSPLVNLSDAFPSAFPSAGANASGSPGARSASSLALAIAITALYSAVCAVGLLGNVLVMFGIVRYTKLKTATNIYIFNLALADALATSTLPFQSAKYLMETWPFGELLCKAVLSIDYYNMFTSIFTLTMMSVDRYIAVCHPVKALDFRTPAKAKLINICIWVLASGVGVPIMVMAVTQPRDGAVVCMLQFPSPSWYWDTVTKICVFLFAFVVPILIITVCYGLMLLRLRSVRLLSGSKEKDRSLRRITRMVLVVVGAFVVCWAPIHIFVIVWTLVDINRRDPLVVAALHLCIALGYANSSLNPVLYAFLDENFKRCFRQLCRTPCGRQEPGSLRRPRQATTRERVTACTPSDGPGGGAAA
In assay [3] the target is Delta-type opioid receptor (Mus musculus) (UniProt P32300). Put plainly: Activity at delta opioid receptor by mouse vas deferens assay. It is filed as functional, tissue-based. To be noted: filed as partial agonist. The essentials:
as §2

Assay [4] concerns the target Opioid receptors; mu & delta (Homo sapiens) (UniProt P41143+P35372). Put plainly: Selectivity for delta opioid receptor over mu opioid receptor. It is filed as protein assay. The essentials: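 Non-specific binding was set with 2 μM unlabeled peptide. Five to eight peptide doses were run in duplicate, with independent repeats on different preparations. Samples were filtered on 0.1% polyethylenimine-soaked glass fiber filters and washed thrice with ice-cold buffered BSA. Ki was derived by Cheng–Prusoff.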

Data on 5 compounds can be found in ChEMBL document CHEMBL1138032, “New 2',6'-dimethyl-L-tyrosine (Dmt) opioid peptidomimetics based on the Aba-Gly scaffold. Development of unique mu-opioid receptor ligands” (J Med Chem, 2006).

Square brackets hold non-standard residues; d marks the D form. Peptide text beside a SMILES is read from it. * marks the point of attachment. Dmt = Cc1cc(O)cc(C)c1C[C@H](N)C(=O)O; Tic = O=C(O)[C@@H]1Cc2ccccc2CN1; NHBn = c1ccc(CN*)cc1; NHPh = c1ccc(N*)cc1

A word on the IC50: it is the concentration at which inhibition is half-maximal. Read a high IC50 as weaker potency in that assay.

Mu-type opioid receptor, sequence (P97266 whole entry): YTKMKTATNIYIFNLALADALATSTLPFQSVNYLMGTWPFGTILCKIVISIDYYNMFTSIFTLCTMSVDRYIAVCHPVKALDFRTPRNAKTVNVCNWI
Delta-type opioid receptor (Mus musculus), sequence (P32300 whole entry): as the sequence (P32300 whole entry) above
Opioid receptors; mu & delta (Homo sapiens), sequence (P35372 whole entry, looked up): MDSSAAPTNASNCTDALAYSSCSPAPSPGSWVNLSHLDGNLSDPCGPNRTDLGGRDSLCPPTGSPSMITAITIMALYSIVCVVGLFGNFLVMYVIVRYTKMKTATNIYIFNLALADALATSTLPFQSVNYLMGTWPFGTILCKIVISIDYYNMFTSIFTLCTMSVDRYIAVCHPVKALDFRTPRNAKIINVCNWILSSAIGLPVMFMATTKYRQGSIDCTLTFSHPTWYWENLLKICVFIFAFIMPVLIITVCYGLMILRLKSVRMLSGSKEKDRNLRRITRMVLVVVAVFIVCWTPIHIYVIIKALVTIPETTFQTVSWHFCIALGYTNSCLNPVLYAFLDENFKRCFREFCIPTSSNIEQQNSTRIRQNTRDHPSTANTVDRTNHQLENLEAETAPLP
Opioid receptors; mu & delta (Homo sapiens), sequence (P41143 whole entry, looked up): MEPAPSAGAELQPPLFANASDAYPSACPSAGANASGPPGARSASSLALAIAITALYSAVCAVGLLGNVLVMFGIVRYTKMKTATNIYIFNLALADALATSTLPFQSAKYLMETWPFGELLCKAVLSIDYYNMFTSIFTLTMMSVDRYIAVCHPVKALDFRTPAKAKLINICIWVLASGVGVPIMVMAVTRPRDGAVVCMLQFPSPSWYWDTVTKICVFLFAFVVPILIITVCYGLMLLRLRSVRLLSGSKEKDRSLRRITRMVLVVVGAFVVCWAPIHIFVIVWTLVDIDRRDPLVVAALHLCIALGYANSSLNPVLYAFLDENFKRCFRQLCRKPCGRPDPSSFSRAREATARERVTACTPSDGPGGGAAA

Consider `Cc1cc(O)cc(C)c1C[C@H](N)C(=O)N[C@H]1Cc2ccccc2CN(CC(=O)Nc2ccccc2)C1=O`, for which the half-inhibitory concentration (IC50) at Mu-type opioid receptor came out at 95 nM; in assay [2] it was 650 nM. The same compound showed a %max in assay [1] of 40%. Moreover, the Activity entry in assay [3] was “Partial agonist”.
For `Cc1cc(O)cc(C)c1C[C@H](N)C(=O)N[C@H]1Cc2ccccc2CN(CC(=O)NCc2ccccc2)C1=O`, the half-inhibitory concentration (IC50) at Mu-type opioid receptor amounted to 51 nM; in assay [2], 830 nM.
For `Cc1cc(O)cc(C)c1C[C@H](N)C(=O)N1Cc2ccccc2C[C@H]1C(=O)NCC(=O)Nc1ccccc1` (H-[Dmt]-[Tic]-Gly-NHPh), the half-inhibitory concentration (IC50) at Mu-type opioid receptor was found to be 2.57 nM; in assay [2], 3.02 nM. Moreover, in assay [4], the Selectivity ratio amounted to 3.6.
For `Cc1cc(O)cc(C)c1C[C@H](N)C(=O)N1Cc2ccccc2C[C@H]1C(=O)NCC(=O)NCc1ccccc1` (H-[Dmt]-[Tic]-Gly-NHBn), the IC50 on Mu-type opioid receptor is 2.69 nM. Also, the Selectivity ratio in assay [4] was 5.3.
For `Cc1cc(O)cc(C)c1C[C@H](N)C(=O)N[C@H]1Cc2ccccc2CN(Cc2nc3ccccc3[nH]2)C1=O`, the IC50 came to 231 nM at Mu-type opioid receptor and 2700 nM in assay [2]. This compound also had a %max in assay [1] of 40%. Moreover, the Activity result in assay [3] is “Partial agonist”.
